Source: PubChem BioAssay (several laboratories)
This is a sample that favours compounds with a hit; in the whole collection about 2.5% have one here.
dFosB activator: enhances mouse delta FosB homodimer DNA binding; P13346; purified delta FosB, TAMRA-CDK5 oligo fluorescence polarization; percent of positive-control signal above neutral wells; activation, % at 25 µM; 340,000 tested, 0.99% active; AID 493131;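 active means mean activation above about 17%, with every replicate also reaching it, limit read from the data, passing the limit was not always enough; inconclusive means only one of the two conditions met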
IMP-1 inhibitor: inhibitors of Pseudomonas aeruginosa IMP-1 metallo-beta-lactamase. purified IMP-1, nitrocefin hydrolysis, epi-absorbance fluorescence. inhibition, % at 5.6 µM. 290,000 tested, 0.45% active. AID 1556;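 active means inhibition above the mean plus 3 SD of all compounds in the same screening run, cut at about 4.5% in these data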
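System: purified recombinant IMP-1 beta-lactamase. Medium: Zinc- and detergent-supplemented HEPES buffer, pH 7.1. Compound: one 5.6 µM dose […]. Schedule: 15 min preincubation plus 25 min reaction at 25 °C. Technique: Epi-absorbance fluorescence, 480 nm excitation, 530 nm emission.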
VIM-2 inhibitor: inhibitors of Pseudomonas aeruginosa VIM-2 metallo-beta-lactamase; purified VIM-2, nitrocefin hydrolysis, epi-absorbance fluorescence; inhibition, % at 5.6 µM; 290,000 tested, 0.89% active; AID 1527;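 active means inhibition above the mean of all tested compounds plus 3 SD, cutoff set per screening run, cut at about 7.5% in these data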;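 further: red hydrolysis product quenches plate fluorescence so inhibitors raise well fluorescence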
HTR2A ag: mouse HTR2A agonism via beta-arrestin recruitment; 360,000 tested, 0.66% active; P35363; CHO-K1 mHTR2A beta-arrestin complementation, luminescence; percent of 30 µM serotonin response; activation, % at 7.6 µM;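 active means activation above a run cutoff, the mean activation of all tested compounds plus 3 SD, cut at about 14% in these data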
Target sequence (P35363 whole entry, looked up): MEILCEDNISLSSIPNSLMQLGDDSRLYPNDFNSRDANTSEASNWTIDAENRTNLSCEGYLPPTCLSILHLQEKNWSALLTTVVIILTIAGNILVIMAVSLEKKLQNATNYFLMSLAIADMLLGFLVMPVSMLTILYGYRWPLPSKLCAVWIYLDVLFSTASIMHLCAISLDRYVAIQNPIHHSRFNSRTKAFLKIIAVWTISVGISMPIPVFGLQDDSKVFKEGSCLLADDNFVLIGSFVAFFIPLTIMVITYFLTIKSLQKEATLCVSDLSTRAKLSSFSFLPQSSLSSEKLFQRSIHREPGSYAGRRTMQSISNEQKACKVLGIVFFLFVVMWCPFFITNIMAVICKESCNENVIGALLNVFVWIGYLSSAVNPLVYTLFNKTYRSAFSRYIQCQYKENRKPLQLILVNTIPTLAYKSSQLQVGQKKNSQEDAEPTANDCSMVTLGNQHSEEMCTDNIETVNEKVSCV
Large screens that a line does not name were inactive.

O=C(CCCOc1ccc(Br)cc1)NCCc1ccc(OC(F)F)cc1	none
COc1ccccc1Nc1nc(-c2sc(N)nc2C)cs1	none
COc1ccc(OC)c(-c2cc(C(=O)Nc3c(C)nn(Cc4ccc(Cl)cc4)c3C)no2)c1	none
O=C(OCC1OC(n2ccc(=O)[nH]c2=O)C2OC12)c1ccccc1 (stereo not drawn)	none (no result: IMP-1 inhibitor, VIM-2 inhibitor)
O=C(Nc1ccccc1Oc1ccccc1)[C@@H]1O[C@H](CO)[C@H](O)[C@H](O)[C@H]1O	none (no result: dFosB activator, IMP-1 inhibitor, VIM-2 inhibitor)
CC(=O)N1NC(=Nc2ccccc2)SC1(C)C	none
COc1ccc(Cl)cc1NC(=O)C1Cc2ccccc2CN1S(C)(=O)=O (stereo not drawn)	none
COCCn1cnc2c1c(=O)n(CC(=O)Nc1cc(C)on1)c(=O)n2Cc1ccccc1	none
O=C(CCCN1C(=O)/C(=C/c2cccc(Br)c2)SC1=S)Nc1cccnc1	dFosB activator 22
CCOc1ccc(OCCCCN(C)C)cc1	IMP-1 inhibitor 35.5
Nc1cccc2c1C(=O)N(C(=O)/C=C/c1cccc(Br)c1)C2=O	IMP-1 inhibitor 4.8
O=C(O)CCNc1cc(N2CCN(C(=O)c3ccco3)CC2)c2noc3c2c1C(=O)c1ccccc1-3	IMP-1 inhibitor 7.0
CC(Oc1cc2oc(=O)c3c(c2cc1Cl)CCC3)C(=O)NCc1ccccn1 (stereo not drawn)	VIM-2 inhibitor 11.5
Cc1ccc(S(=O)(=O)N2C(=O)C(c3ccccc3)SC2=Nc2ccccc2)cc1 (stereo not drawn)	dFosB activator 43
CCCc1nnc(N2C(=O)c3cccc4cccc(c34)C2=O)s1	VIM-2 inhibitor 8.7
NS(=O)(=O)c1ccc(CCNC(=O)COC(=O)/C=C/c2ccc(OC(F)F)cc2)cc1	none (no result: IMP-1 inhibitor, VIM-2 inhibitor)
C=C(CN(C)C)C(=O)c1ccc(OC2OC(COC(C)=O)C(OC(C)=O)C(OC(C)=O)C2OC(C)=O)cc1 (stereo not drawn)	dFosB activator 21 (no result: IMP-1 inhibitor, VIM-2 inhibitor)
Cc1cc(C)n(CC(O)Cn2c3ccccc3c3ccccc32)n1 (stereo not drawn)	none
CC(=O)N1CCN(CCN2C(C)=CC(=C(C#N)C#N)C=C2C)CC1	none
CCOc1ccc(C2c3[nH]c4ccccc4c3C[C@H]3C(=O)N(C4CCN(Cc5ccccc5)CC4)CC(=O)N23)cc1OC (stereo partly drawn)	dFosB activator 35
CCN(CC)CCCN(Cc1cc2cc3c(cc2[nH]c1=O)OCO3)C(=O)Nc1ccccc1OC	none
COc1ccc(/C=C2\SC(=O)N(CC(=O)Nc3cccnc3)C2=O)cc1OC	none
COc1ccccc1CC(=O)N1CCN(c2ccccn2)CC1	IMP-1 inhibitor 5.9
O=C(COc1ccc2c3c(c(=O)oc2c1)CCCC3)N1C[C@H]2C[C@@H](C1)c1cccc(=O)n1C2	VIM-2 inhibitor 9.1
CN1/C(=C/C(=O)COC(=O)CN2C(=O)C3CC=CCC3C2=O)C(C)(C)c2ccccc21 (stereo not drawn)	none (no result: IMP-1 inhibitor, VIM-2 inhibitor)
O=[N+]([O-])c1cc([N+](=O)[O-])c(Oc2c(Cl)cccc2Cl)cc1NN1CCCCC1	IMP-1 inhibitor 4.8
Fc1ccc(-c2cc3nc(-c4ccccc4)cc(N4CCN(CCN5CCOCC5)CC4)n3n2)cc1	dFosB activator 20
COc1ccc(NC(=O)c2ccc(NC3=NC4CS(=O)(=O)CC4S3)cc2)cc1 (stereo not drawn)	none
Cn1c(N)c(C(=O)COC(=O)c2ccnc3ccccc23)c(=O)n(C)c1=O	VIM-2 inhibitor 9.7
COc1ccc(CNC(=O)c2cc(=O)c3cc(C)ccc3o2)cc1	dFosB activator 17.4
CC(Oc1ccc2c(c1)oc(=O)c1ccccc12)C(=O)NCCCN1CCOCC1 (stereo not drawn)	VIM-2 inhibitor 11.7
O=C(Cc1ccccc1F)Nc1nc(-c2ccc(F)c(F)c2)cs1	none
CCNC(=O)N1CCC(n2nccc2NC(=O)CCCc2ccccc2)CC1	none
N#CCC(=O)N/N=C/c1cn(Cc2ccccc2C#N)c2ccccc12	none
Cc1ccc(C(=O)Nc2nnc(CC(=O)N/N=C/c3ccc(O)c(O)c3)s2)cc1	none
COc1cc(Nc2cc(C)nc3ncnn23)cc(OC)c1OC	none
Cc1ccc(C2(C)NC(=O)N(CC(=O)NCc3ccccc3Cl)C2=O)cc1 (stereo not drawn)	none
COc1cccc(-c2n[nH]c(=S)n2Cc2ccco2)c1	VIM-2 inhibitor 9.1
O=C(O)c1nn(CCSc2ccccc2F)c(=O)c2ccccc12	none
O=C(Nc1ccc(Br)cc1)c1cc(-c2cccs2)on1	IMP-1 inhibitor 11
CC(=O)c1ccc(N2CCN(CC(=O)NCc3ccccc3)CC2)cc1	IMP-1 inhibitor 6.5
FCCCOc1ccc(-c2ccnc(-c3ccccc3)n2)cc1	IMP-1 inhibitor 5.1
O=C(COc1cc2oc(=O)c3c(c2cc1Cl)CCC3)NCc1ccccn1	VIM-2 inhibitor 10.4
CCCCCCCCCCOC(=O)Cn1c(COc2ccccc2)[n+](C)c2ccccc21	dFosB activator 35
Cc1ccccc1NC(=S)N1CCN(C(=O)c2ccco2)CC1	none
COc1ccc(-c2nn3c(-c4ccncc4)nnc3s2)cc1OC	VIM-2 inhibitor 10.3 (no result: dFosB activator, HTR2A ag)
CN(C)c1ccccc1-c1cc(NC=O)c2ncc(-c3cccc(C(F)(F)F)c3)n2c1	none (no result: dFosB activator, IMP-1 inhibitor, VIM-2 inhibitor)
CN(C)c1cccc(-c2cc(Nc3ccc(C(C)(C)C)cc3)ncn2)c1	none (no result: dFosB activator, IMP-1 inhibitor, VIM-2 inhibitor)
CCCc1ccc(O)c(N=Cc2cc(Br)cc(OCC)c2O)c1	IMP-1 inhibitor 5.5
NC(=O)c1cc(-c2csc(NCCc3ccccc3)n2)ccc1O	IMP-1 inhibitor 5.0
CCC(C(=O)N1CCC(N2CCCCC2)CC1)n1nc(C)c2sc3ccccc3c2c1=O (stereo not drawn)	none
COc1ccc(OC)c(S(=O)(=O)N(C)CC(=O)N2CCN(c3ccccc3F)CC2)c1	IMP-1 inhibitor 17
CC(C)Oc1cccc(C(=O)N/N=C/c2coc3ccccc3c2=O)c1	IMP-1 inhibitor 5.3
COc1ccccc1CN1C(=O)C(Cc2ccccc2)ON=C1c1ncccc1C (stereo not drawn)	none (no result: dFosB activator, IMP-1 inhibitor, VIM-2 inhibitor)
COc1ccc(NC(=O)Cc2csc(NC(=O)Nc3ccccc3OC)n2)cc1	none (no result: dFosB activator, IMP-1 inhibitor, VIM-2 inhibitor)
O=C(c1cccc(F)c1)N1CCC(c2nc3ccccc3s2)CC1	none
CCCCN(CC)CCNC(=O)CCC(=O)Nc1ccc2nc(N3CCN(C)CC3)cc(C)c2c1	VIM-2 inhibitor 7.8
Cc1cc(C(=O)OCC(=O)N2CC(=O)Nc3ccccc32)no1	none
COc1ccc(-c2cc(C(=O)NC3CCCC3)c3ccccc3n2)cc1OC	none (no result: IMP-1 inhibitor, VIM-2 inhibitor)
